This excerpt belongs to a sample that is enriched for hits.
INS-1E ATP HTS = rescue of cytokine-induced death in INS-1E beta cells; protection from cytokine-induced ATP loss, % at 10 µM; 20,000 tested, 0.1% active; AID 488910; INS-1E cytokine-induced death, ATP luminescence, 48 h; normalised: neutral wells 0, positive control 100;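 active = mean replicate protection from cytokine-induced ATP loss at least 50% and at least 75% of replicates each reaching 50%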
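Assay system – rat INS-1E insulinoma cell line · Quantity – 8000 cells per well · Buffer or medium – RPMI without phenol red, 5% FBS · Schedule – 48 h co-treatment, 10 min post-lysis read · Technique – luminescent ATP assay (CellTiter-Glo)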
T cruzi HTS = intracellular Trypanosoma cruzi inhibition; AID 651903; activity score (inhibition), % at 5.01 µM; 22,000 tested, 4.9% active; intracellular Trypanosoma cruzi in host cells, plate reader; in the data active = activity score above about 55%;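 also: parasites and compound incubated about four days before reading; 0% = median of neutral control wells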
A1 apoptosis 2 = blocks A1, raising caspase activity. MEF A1-2A-BIM cells, caspase-Glo luminescence, 3 h; percent of clofoctol response, DMSO zero. 24,000 tested, under 10 active. AID 2465. caspase activation, % (concentration not given with the values); in the data active = caspase activation above about 5.9%
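Material: mouse embryonic fibroblasts co-expressing A1 and BIM (A1-2A-BIM), primed for A1 dependence / Quantity: 2500 cells/well / Buffer or medium: RPMI-1640 growth medium with 10% FBS / Doses: 50 nL compound per well, pinned / Schedule: 3 h compound exposure at 37 °C / Signal: Caspase-Glo luminescence (DEVD substrate) / Measure: Caspase-3/7 activation, seen as rise in luminescence signal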
Starred values were filed as active, the others as inactive; nt = no result shown.

SMILES	INS-1E ATP HTS	T cruzi HTS	A1 apoptosis 2
NC(=O)COc1ccc(/C=N/NC(=O)c2ccccn2)cc1	-8	-7	-6
C[C@H]1CN([C@@H](C)CO)C(=O)c2cc(NS(=O)(=O)c3ccc(F)cc3)ccc2O[C@@H]1CN(C)Cc1ccc(Cl)c(Cl)c1	-2	70*	nt
C[C@@H]1CN([C@H](C)CO)C(=O)c2cccc(NC(=O)C3CCCCC3)c2O[C@@H]1CN(C)Cc1ccc(C(=O)Nc2ccccc2N)cc1	nt	nt	-1
O=C(CCCCCCC(=O)Nc1ccccc1O)N/N=C/C=C/c1ccccc1	6	-20	1
O=C(CCCCCCC(=O)Nc1ccccc1O)N/N=C/c1cccnc1	-7	3	1
Cc1ccc(S(=O)(=O)Nc2ccc3c(c2)C(=O)N([C@@H](C)CO)C[C@H](C)[C@H](CN(C)Cc2ccc(Cl)c(Cl)c2)O3)cc1	nt	14*	-1
Cc1ccsc1/C=N/NC(=O)c1cccc(C(=O)NO)c1	1	-16	-3
O=C(CCCCCCC(=O)Nc1ccccc1O)NN=C1CCCCCCC1	1	2	0
C[C@H](CO)N1C[C@H](C)[C@H](CN(C)Cc2ccccc2)Oc2ccc(NC(=O)Nc3ccc(C(F)(F)F)cc3)cc2CC1=O	-5	66*	nt
CCCCCCC/C=N/NC(=O)c1ccccc1O	-2	-10	0
COc1cc(/C=N/NC(=O)CCCCCC(=O)NO)ccc1O	nt	nt	-1
C[C@H](CO)N1C[C@H](C)[C@H](CN(C)Cc2ccc(Oc3ccccc3)cc2)Oc2ccc(NC(=O)Nc3ccc(C(F)(F)F)cc3)cc2C1=O	nt	63*	nt
O=C(N/N=C/c1cc(O)ccc1O)c1ccccn1	-7	10	-12
COc1ccc(CN(C)C[C@@H]2Oc3ccc(NS(=O)(=O)c4ccc(OC)cc4)cc3CC(=O)N([C@@H](C)CO)C[C@H]2C)cc1	nt	nt	-1
O=C(CCCCCC(=O)N/N=C/c1ccc(Br)s1)NO	nt	nt	0
COc1ccc(S(=O)(=O)Nc2ccc3c(c2)CC(=O)N([C@H](C)CO)C[C@@H](C)[C@H](CN(C)Cc2ccc(Cl)c(Cl)c2)O3)cc1	-21	70*	nt
C[C@@H]1CN([C@H](C)CO)C(=O)c2cc(NS(C)(=O)=O)ccc2O[C@@H](C)CCCCO[C@@H]1CN(C)Cc1ccccc1	nt	nt	-1
O=C(O)c1ccc(/C=N/NC(=O)c2ccc(C(=O)NO)cc2)cc1	-6	9	1
C[C@H](CO)N1C[C@H](C)[C@@H](CN(C)Cc2ccc3c(c2)OCO3)Oc2ccc(NS(=O)(=O)c3ccc(F)cc3)cc2C1=O	3	59*	-1
C[C@H](CO)N1C[C@H](C)[C@H](CN(C)C(=O)Nc2ccc3c(c2)OCO3)Oc2ncc(C#Cc3ccc(C(F)(F)F)cc3)cc2C1=O	nt	83*	0
C[C@@H]1CN([C@@H](C)CO)C(=O)c2cc(NS(=O)(=O)c3ccc(F)cc3)ccc2O[C@@H]1CN(C)Cc1ccc(C(=O)Nc2ccccc2N)cc1	17	31	nt
Clc1nc(NC2CCN(Cc3ccccc3)CC2)c2cc(Br)ccc2n1	nt	nt	0
COC(=O)CCCCCCC(=O)N/N=C/c1ccc(-n2ccnc2)cc1	3	-13	2
O=C(NO)c1ccc(C(=O)N/N=C/c2cc(F)ccc2O)cc1	9	-15	0
Cc1ccc(S(=O)(=O)Nc2ccc3c(c2)CC(=O)N([C@H](C)CO)C[C@H](C)[C@H](CN(C)Cc2ccc(C(F)(F)F)cc2)O3)cc1	-6	34	nt
COc1ccc(NC(=O)Nc2ccc3c(c2)CC(=O)N([C@@H](C)CO)C[C@@H](C)[C@@H](CN(C)Cc2ccc(Oc4ccccc4)cc2)O3)cc1	-12	60*	2
Cc1ccc(F)cc1S(=O)(=O)N[C@@H]1CCN(Cc2ccc(C(F)(F)F)cc2)C1	nt	nt	0
COc1cc(/C=N/NC(=O)CCCCCC(=O)Nc2ccccc2O)c(Br)cc1O	16	9	nt
COc1ccc(NC(=O)Nc2ccc3c(c2)C(=O)N([C@H](C)CO)C[C@H](C)[C@@H](CN(C)Cc2ccc(Cl)c(Cl)c2)OCCCC[C@@H](C)O3)cc1	-45	59*	1

Source: PubChem BioAssay
